Measured values from different studies.

C=CS(=O)(=O)c1ccc(Nc2nc(OCC3CCCCC3)c3nc[nH]c3n2)cc1  AUC(0-t) (male BALB/c mouse, plasma; intraperitoneal, 20 mg/kg, single dose): 137 ng·h/mL
C[C@]12CC[C@H]3[C@@H](CC=C4CC(O)CC[C@@]43CO)[C@@H]1CCC2O (stereo partly shown)  half-life (metabolic stability; rat, liver microsomes): 19.9 min
CC(C)C[C@H](NC(=O)[C@H](Cc1ccccc1)NC(=O)[C@H](Cc1ccccc1)NC(=O)Cc1ccc(-c2ccccc2)cc1)C(=O)N[C@@H](CCCCN)C(=O)N[C@@H](CCCNC(=N)N)C(=O)N[C@H](C(=O)N[C@@H](Cc1c[nH]c2ccccc12)C(=O)N[C@@H](CCCCN)C(=O)N[C@@H](CCCNC(=N)N)C(=O)O)C(C)C  half-life (metabolic stability; rat, liver microsomes; 1 µM): 5.12 min
CNC(=O)c1ccc(-c2cnn3ccc(C(=O)N(C)c4ccc(Cl)c(C(=O)O)c4)cc23)cc1  AUC (female C57BL/6 mouse, plasma; oral, 10 mg/kg/day): 34 ng·h/mL
Cn1nccc1[C@]1(CNC(=O)c2ccc(F)c(F)c2-c2ccc(C(F)(F)F)cc2)NC(=O)NC1=O  bioavailability (male C57BL/6 mouse, plasma; oral, 1 mg/kg): 132%
CN1CCN(S(=O)(=O)c2cc([N+](=O)[O-])ccc2N(CCOS(C)(=O)=O)CCOS(C)(=O)=O)CC1  AUC(0-inf) (female SCID mouse, plasma; intraperitoneal, 5 mg/kg): 0.5 µM·h
NCCNC(=O)O[C@H]1CCC[C@@]2(C1)OOC1(O2)C2CC3CC(C2)CC1C3 (stereo partly shown)  AUC(0-inf) (male CD-1 mouse, plasma; intravenous, 3 mg/kg): 757 ng·h/mL
CONC(=O)[C@H]1[C@@H](O)[C@@]2(O)c3c(OC)cc(OC)cc3O[C@@]2(c2ccc(OC)cc2)[C@@H]1c1ccccc1  half-life (metabolic stability; rat, liver microsomes): 58.3 min
CNC(=O)c1ccc(-c2cnn3ccc(C(=O)N(C)c4ccc(Cl)c(C(=O)OC)c4)cc23)cc1  AUC (female C57BL/6 mouse, plasma; oral, 10 mg/kg/day): 9.1 ng·h/mL
COc1cc(Cl)cc2c(=O)n3c(nc12)[C@@H]1CCCN(C)[C@@H]1CC3 (racemic)  CC50 (SH-SY5Y; cell growth or viability, ATP luminescence; 72 h): > 20 µM
COCC1=N[C@@]2(O)[C@H](C(=O)N(C)OC)[C@@H](c3ccccc3)[C@]3(c4ccc(OC)cc4)Oc4cc(OC)cc(OC)c4[C@]23N1  half-life (metabolic stability; male Sprague-Dawley rat, liver microsomes; 1 µM, pH 7.4): 74.7 min
CN1CC[C@H]2c3nc4ccc(Cl)cc4c(=O)n3CC[C@H]21 (racemic)  CC50 (SH-SY5Y; cell growth or viability, ATP luminescence): > 20 µM
C[C@]12CC[C@H]3[C@@H](CCC4=CC(=O)CC[C@@]43C)[C@@H]1CC[C@@H]2O  half-life (metabolic stability; Sprague-Dawley rat, hepatocytes; 1 µM): 2.92 min
